Screening results as filed in PubChem BioAssay.
TRPC6 inh: mouse TRPC6 channel inhibitors, primary screen, cell-based, HEK293, membrane potential dye; 1.1% of 310,000 active; ACh-evoked depolarization; active compounds read low; Short transient receptor potential channel 6 (Mus musculus), Q61143; B-score at 10 µM;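 active means B-score under library mean minus 3 SD, initial fluorescence not abnormally high, positive integrated signal ratio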;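 further: B-score derived from integrated fluorescence ratio over the kinetic read; more negative B-score means stronger inhibition of depolarization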
TRPC4 inh: inhibitors of mouse TRPC4 channel, primary screen, Fluo4 calcium, HEK293 TRPC4beta/mu-opioid cells. B-score at 10 µM. 0.39% of 300,000 active. AID 2247, 2010. DAMGO-evoked Fluo4 calcium flux; active compounds read low. Short transient receptor potential channel 4 (Mus musculus), Q9QUQ5;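 active means B-score over 3 SD under the library average, no early fluorescence shift, positive overall ratio signal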
Target sequence (Q9QUQ5 whole entry, looked up): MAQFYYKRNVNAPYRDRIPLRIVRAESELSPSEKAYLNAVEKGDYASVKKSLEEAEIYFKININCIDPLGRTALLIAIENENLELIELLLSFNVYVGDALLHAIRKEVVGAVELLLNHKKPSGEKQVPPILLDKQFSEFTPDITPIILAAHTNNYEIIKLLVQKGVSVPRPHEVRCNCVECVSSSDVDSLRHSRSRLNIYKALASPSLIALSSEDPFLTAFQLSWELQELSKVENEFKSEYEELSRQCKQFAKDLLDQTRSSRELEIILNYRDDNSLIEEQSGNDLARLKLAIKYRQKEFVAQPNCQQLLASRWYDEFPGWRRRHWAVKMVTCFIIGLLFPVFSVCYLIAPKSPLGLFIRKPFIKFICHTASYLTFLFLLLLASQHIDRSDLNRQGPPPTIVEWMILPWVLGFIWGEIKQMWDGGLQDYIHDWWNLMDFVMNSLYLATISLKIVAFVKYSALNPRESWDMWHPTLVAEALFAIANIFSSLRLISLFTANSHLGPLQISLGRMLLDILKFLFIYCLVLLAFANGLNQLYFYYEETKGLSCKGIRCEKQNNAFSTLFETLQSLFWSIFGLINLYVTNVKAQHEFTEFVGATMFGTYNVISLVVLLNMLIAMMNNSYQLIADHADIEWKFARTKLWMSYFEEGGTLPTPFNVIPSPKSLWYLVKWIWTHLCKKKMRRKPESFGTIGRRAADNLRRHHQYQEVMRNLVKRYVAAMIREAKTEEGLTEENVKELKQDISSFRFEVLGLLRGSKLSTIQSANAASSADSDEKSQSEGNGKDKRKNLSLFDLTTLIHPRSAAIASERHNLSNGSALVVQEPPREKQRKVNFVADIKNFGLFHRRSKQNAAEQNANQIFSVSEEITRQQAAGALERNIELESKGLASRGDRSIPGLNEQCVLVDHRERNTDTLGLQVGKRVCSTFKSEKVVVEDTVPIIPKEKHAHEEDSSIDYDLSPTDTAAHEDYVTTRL
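Assay system – HEK293 line stably carrying TRPC4beta and mu-opioid receptor · Doses – single dose · Detection – Fluo4 calcium-dye fluorescence, kinetic read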
TRPC4 PAM: positive allosteric modulators of TRPC4, primary screen, cell-based, mouse TRPC4beta, HEK293 mu-opioid, Fluo-4 calcium | AID 2227, 2009 | B-score at 10 µM | Short transient receptor potential channel 4 (Mus musculus), Q9QUQ5 | DAMGO EC20, Fluo-4 Ca2+ flux; active compounds read high | 0.42% of 310,000 active;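 active means B-score of calcium response area above 5 SD of library B-scores, with initial fluorescence ratio within 5 SD of library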;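 further: B-score of integrated fluorescence ratio over time as area under calcium response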
TRPC6 act: mouse TRPC6 channel activators, primary screen, cell-based, HEK293, membrane potential dye. Short transient receptor potential channel 6 (Mus musculus), Q61143. HEK293-TRPC6 membrane potential dye fluorescence; active compounds read high. B-score at 10 µM. 0.13% of 310,000 active;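 active means B-score of the integrated fluorescence ratio above library mean plus 3 SD, and starting fluorescence ratio within library mean plus 5 SD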;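 further: higher score means more depolarization so channel activation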
TRPC4 act: activators of mouse TRPC4 channel, primary screen, Fluo4 calcium, HEK293 TRPC4beta/mu-opioid cells; Short transient receptor potential channel 4 (Mus musculus), Q9QUQ5; Fluo4 calcium fluorescence; active compounds read high; B-score at 10 µM; 0.49% of 310,000 active; AID 2237, 2010;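 active means B-score above 5 SD of library B-scores, and initial fluorescence ratio not above library mean plus 5 SD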;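 further: positive B-score marks a calcium rise read as TRPC4 activation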
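Technique: kinetic Fluo4 calcium fluorescence; Test system: TRPC4beta and mu-opioid receptor HEK293 stable cells; Measure: B-scored integrated calcium fluorescence ratio; Benchmarks: low control buffer alone, high control maximal DAMGO; Schedule: 45 min room-temperature Fluo4 loading, 110 s read.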
* hit, by the source's call. Shown are actives, neighbours in structure and some others; about 2.3% of the full set was active somewhere.

What do the screens show for `NC(=NC1CCCCC1)c1ccc(Cl)cc1`?
TRPC6 inh: inactive; TRPC4 inh: -5*; TRPC4 PAM: inactive; TRPC6 act: inactive; TRPC4 act: inactive

How did CCN(Cc1ccccc1)S(=O)(=O)c1ccc(C(=O)N(CCCN(C)C)c2nc3c(F)cccc3s2)cc1 do in these assays?
TRPC6 inh: inactive; TRPC4 inh: inactive; TRPC4 PAM: inactive; TRPC6 act: inactive; TRPC4 act: 112*

How did COc1cccc(CN2CCNC(=O)C2CC(=O)N(C)CCc2ccccn2)c1OC (stereo not drawn) do in these assays?
TRPC6 inh: inactive; TRPC4 inh: inactive; TRPC4 PAM: inactive; TRPC6 act: inactive; TRPC4 act: 93*

What do the screens show for `Cc1ccc(/C=C2\SC(N3CCCCC3)=NC2=O)cc1`?
TRPC6 inh: inactive; TRPC4 inh: inactive; TRPC4 PAM: 12*; TRPC6 act: inactive; TRPC4 act: inactive

How did Cc1cc(Cl)ccc1OC(C)C(=O)Nc1ccccc1N1CCOCC1 (stereo not drawn) do in these assays?
TRPC6 inh: inactive; TRPC4 inh: inactive; TRPC4 PAM: 22*; TRPC6 act: inactive; TRPC4 act: inactive

Results for COc1cc(OC)c2c(-c3ccccc3)cc(=O)oc2c1C(CCN1CCN(c2ccccc2)CC1)c1ccc(N(C)C)cc1 (stereo not drawn) ?
TRPC6 inh: inactive; TRPC4 inh: inactive; TRPC4 PAM: inactive; TRPC6 act: inactive; TRPC4 act: inactive

Results for COC(=O)c1cccc(NC(=S)NC(C)C)c1 ?
TRPC6 inh: inactive; TRPC4 inh: inactive; TRPC4 PAM: inactive; TRPC6 act: inactive; TRPC4 act: inactive

Results for O=C(O)c1cc(NC(=O)c2ccccc2[N+](=O)[O-])ccc1O ?
TRPC6 inh: inactive; TRPC4 inh: inactive; TRPC4 PAM: inactive; TRPC6 act: inactive; TRPC4 act: inactive

How did COc1ccccc1N1CCN(CC(O)COc2ccc(C)cc2C)CC1 (stereo not drawn) do in these assays?
TRPC6 inh: inactive; TRPC4 inh: inactive; TRPC4 PAM: inactive; TRPC6 act: inactive; TRPC4 act: inactive

What do the screens show for `c1ccc(C2(CN3CCNC[C@H]3Cc3cccc4ccccc34)CC2)cc1`?
TRPC6 inh: inactive; TRPC4 inh: inactive; TRPC4 PAM: inactive; TRPC6 act: inactive; TRPC4 act: 84*

What do the screens show for `Clc1ccc(-c2c[n+](Cc3cccc(Cl)c3)c3n2CCC3)cc1`?
TRPC6 inh: inactive; TRPC4 inh: -6*; TRPC4 PAM: inactive; TRPC6 act: inactive; TRPC4 act: inactive

Results for CCOC(=O)c1nn(-c2ccc(F)cc2)c(=O)cc1OCC(=O)N1CCN(c2ccccc2)CC1 ?
TRPC6 inh: inactive; TRPC4 inh: inactive; TRPC4 PAM: inactive; TRPC6 act: inactive; TRPC4 act: inactive

What do the screens show for `CN(C)CCCOc1ccc(C(C)(C)c2ccccc2)cc1`?
TRPC6 inh: inactive; TRPC4 inh: inactive; TRPC4 PAM: inactive; TRPC6 act: inactive; TRPC4 act: inactive

Results for Cc1cc(-c2ccc(C)c(S(=O)(=O)N3CCN(C(=O)c4ccco4)CC3)c2)on1 ?
TRPC6 inh: inactive; TRPC4 inh: inactive; TRPC4 PAM: 45*; TRPC6 act: inactive; TRPC4 act: inactive

Results for COc1cccc(-n2c(CCn3nc(C)c([N+](=O)[O-])c3C)n[nH]c2=S)c1 ?
TRPC6 inh: inactive; TRPC4 inh: inactive; TRPC4 PAM: inactive; TRPC6 act: inactive; TRPC4 act: inactive

Results for COc1ccc(-c2nn(-c3ccccc3)cc2CNC(C)Cn2cncn2)c(F)c1 (stereo not drawn) ?
TRPC6 inh: inactive; TRPC4 inh: inactive; TRPC4 PAM: inactive; TRPC6 act: inactive; TRPC4 act: inactive

Results for CNC(=O)COc1ccc2oc3c(c2c1)CCCC3 ?
TRPC6 inh: inactive; TRPC4 inh: -6*; TRPC4 PAM: inactive; TRPC6 act: inactive; TRPC4 act: inactive

Results for COCCCN(Cc1ccco1)C(=O)Cn1ncc2c([nH]c3ccccc32)c1=O ?
TRPC6 inh: inactive; TRPC4 inh: inactive; TRPC4 PAM: inactive; TRPC6 act: inactive; TRPC4 act: inactive

How did CCC1CN(C(=O)Nc2ccc(C)cc2)c2cc(C)ccc2O1 (stereo not drawn) do in these assays?
TRPC6 inh: inactive; TRPC4 inh: -6*; TRPC4 PAM: inactive; TRPC6 act: inactive; TRPC4 act: inactive

Results for CCSC1=N/C(=C\c2ccc(OC)cc2)C(=O)N1 ?
TRPC6 inh: inactive; TRPC4 inh: inactive; TRPC4 PAM: 86*; TRPC6 act: inactive; TRPC4 act: inactive

How did CCN1C(=O)/C(=C/C=C2/Sc3ccc4ccccc4c3N2CCO)SC1=S do in these assays?
TRPC6 inh: inactive; TRPC4 inh: inactive; TRPC4 PAM: inactive; TRPC6 act: inactive; TRPC4 act: inactive

Results for CCCCCCCc1nc2sc3c(c2c(=O)n1N)CC(C)(C)OC3 ?
TRPC6 inh: inactive; TRPC4 inh: inactive; TRPC4 PAM: inactive; TRPC6 act: inactive; TRPC4 act: inactive

What do the screens show for `COc1cccc(CCNC(=O)c2ccc(OC)c(OC3CCN(C(C)C)CC3)c2)c1`?
TRPC6 inh: inactive; TRPC4 inh: inactive; TRPC4 PAM: inactive; TRPC6 act: inactive; TRPC4 act: inactive

Results for CN(C)CCNC(=O)c1cc2sc3ccccc3c2s1 ?
TRPC6 inh: inactive; TRPC4 inh: inactive; TRPC4 PAM: 10*; TRPC6 act: inactive; TRPC4 act: inactive

Results for CN1CCN(C/C(=C2/N=C(c3ccccc3)OC2=O)N(C)C)CC1 ?
TRPC6 inh: inactive; TRPC4 inh: inactive; TRPC4 PAM: 13*; TRPC6 act: inactive; TRPC4 act: inactive

How did Cn1c(=O)cc(OCCCC(=O)NCCN2CCN(c3ccccc3F)CC2)c2ccccc21 do in these assays?
TRPC6 inh: inactive; TRPC4 inh: inactive; TRPC4 PAM: inactive; TRPC6 act: inactive; TRPC4 act: inactive

How did COc1ccc(N(C(=O)c2snc(C(N)=O)c2N)C(C(=O)NC2CCCC2)c2ccc(F)cc2)c(OC)c1 (stereo not drawn) do in these assays?
TRPC6 inh: inactive; TRPC4 inh: inactive; TRPC4 PAM: inactive; TRPC6 act: inactive; TRPC4 act: inactive

What do the screens show for `CCn1c(C2CC(=O)N(Cc3ccccc3)C2)nc2ccccc21` (stereo not drawn)?
TRPC6 inh: inactive; TRPC4 inh: inactive; TRPC4 PAM: 16*; TRPC6 act: inactive; TRPC4 act: inactive

What do the screens show for `CCCOc1ccc(C(=O)NNC(=S)NC(=O)c2ccccc2)cc1`?
TRPC6 inh: inactive; TRPC4 inh: inactive; TRPC4 PAM: inactive; TRPC6 act: inactive; TRPC4 act: 167*
